Among all 360,000 compounds or so, about 5,400 (1.5%) were called active. What follows is part of a selection rich in actives, with near analogues and random picks from the rest. A number with no mark means an inactive call.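 The calls were made as follows: active = inhibition above a per-plate cutoff, the mean inhibition of test compounds on that plate plus 3 SD (cut at about 49% in these data); inactive = the rest.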

Sequence of Trace amine-associated receptor 1 (Homo sapiens) (Q96RJ0 whole entry, looked up): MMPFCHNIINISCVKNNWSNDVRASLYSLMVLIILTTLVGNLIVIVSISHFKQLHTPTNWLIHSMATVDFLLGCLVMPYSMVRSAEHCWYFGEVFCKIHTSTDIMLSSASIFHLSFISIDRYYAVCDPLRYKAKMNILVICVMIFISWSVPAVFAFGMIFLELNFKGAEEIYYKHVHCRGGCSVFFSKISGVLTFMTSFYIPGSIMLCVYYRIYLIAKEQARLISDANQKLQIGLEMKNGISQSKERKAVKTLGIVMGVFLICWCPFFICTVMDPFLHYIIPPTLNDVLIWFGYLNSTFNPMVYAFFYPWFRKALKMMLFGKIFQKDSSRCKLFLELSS

For this assay, the target named is Trace amine-associated receptor 1 (Homo sapiens) (UniProt Q96RJ0). Put plainly: human TAAR1 antagonists, primary screen, Fluo-8 calcium fluorescence, CHO RD-HGA16 cells (AID 624466).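 Also: 0% = DMSO plus EC80 beta-PEA response and 100% = DMSO alone without agonist.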 As to conditions: CHO RD-HGA16 TAAR1, Fluo-8 calcium fluorescence, antagonist; at 3 µM; active compounds read high. A digest of the protocol: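 test system = CHO RD-HGA16 cells bearing hTAAR1 | replication = singlicate | controls = DMSO-only wells and EC80 β-PEA-stimulated wells | reagent = EC80 β-phenethylamine stimulus | read-out basis = percent inhibition of PEA-evoked calcium signal, max/basal emission ratio | schedule = seeding 17-24 h prior, 75-min 37 °C, 30-min RT dye loading | signal = kinetic Fluo-8 calcium fluorescence measurement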
Turning to `CN(C)S(=O)(=O)N1CCC(Oc2cccc(C(=O)NCCCC3CCCC3)c2)CC1`, the inhibition is 61.1% (active).

Take `CCn1cc(/C=C2/SC(=S)NC2=O)c(C)n1`: the inhibition is -4.35%. In the case of `COc1cc(NC(=O)C2=CC(c3ccco3)=NS(=O)(=O)N2C)cc(OC)c1OC` it was -8.05%.

On to `CC(C)(C)n1ncc2c(=O)n(Cc3ccc(Cl)cc3)cnc21`, for which the inhibition was 18.1%. In the case of `CC1(C(=O)NCc2ccccc2)CSCC(=O)N1CCCN1CCOCC1` (stereo not given) it was -18.5%. On to `O=C(CN1CCCSc2ccccc21)N1CCN(S(=O)(=O)c2cccc(F)c2)CC1`, for which the inhibition is 49.7% (active).

With `COc1cc(C2CC(=O)Oc3cc(OC)c(OC)c(OC)c32)cc(OC)c1OC` (stereo not given), the inhibition was 3.9%. As to `COc1cc(OC)nc(N/N=C(\c2ccccc2)c2ccncc2)n1`, the inhibition was 5.98%.

As for `CCOCCCN1C(=O)CN(C2CCCCC2)C(=O)C1c1ccc(OCC)c(OC)c1` (stereo not given), the inhibition was 11.2%.

`Cc1nc(N2CCOCC2)c2c(C)c(C(=O)Nc3ccc(C(F)(F)F)cc3)sc2n1`: the inhibition is 15.7%. In the case of `O=S1(=O)c2c(cccc2N2CCCC2)O[C@H](COCc2ccccc2)CN1C1CC1` it was 23.8%. In the case of `Cc1ccc2nc(-c3ccncc3)cc(C(=O)Nc3ccc(OC(F)F)cc3)c2c1` it was -4.36%; in that of `COc1ccc(N(CC(=O)Nc2cc(OC)ccc2OC)S(=O)(=O)c2c(C)noc2C)cc1`, 4.12%. In the case of `COc1ccc2[nH]c3c(c2c1)CCN1C(=O)C(CC(=O)NCCc2ccccn2)C[C@H](C(=O)N2CCOCC2)[C@@]31C` (stereo not given in full) it was 3.09%; in that of `CC1CCCCN1C(=S)NCc1ccccc1` (stereo not given), -12.2%.

`CCOC(=O)[C@]12CCCC=C1N(Cc1cccc3ccccc13)C(=O)[C@H](CC(=O)NCC13CC4CC(CC(C4)C1)C3)C2`: the inhibition was -11.8%.

For `O=C1Nc2c(Br)cc(Br)cc2C1(O)N1CCOCC1` (stereo not given), the inhibition was 1.94%.

For the compound `Cc1[nH]nc2c1C(c1ccc(Br)cc1)NC2=O` (stereo not given), the inhibition is -19.4%. On to `Cc1ccc(C)c(OCCC(=O)OCC(=O)NC(=O)NCc2ccccc2)c1`, for which the inhibition was -20.1%.

With `O=C(C(=O)N1CCC(CNC(=O)c2cccnc2Cl)CC1)c1cccs1`, the inhibition was -12.2%. Next, `CC1(C)OC(=O)C2=C(CC(CCc3ccccc3)OC2c2ccc(Cl)cc2)O1` (stereo not given): 18.9%; `Cc1ccc(NC(=O)CN(C)C(=O)Cn2nnc(-c3ccccc3)n2)cc1`: -1.85%. In the case of `Cc1nc(N2CCN(c3ccccn3)CC2)c2c(C)c(C(=O)Nc3ccc(F)c(Cl)c3)sc2n1` it was -1.25%; in that of `CCOC(=O)c1cccc(NC(=O)CN(c2ccc(C)cc2)S(=O)(=O)c2c(C)noc2C)c1`, 72.2% (active). For the compound `O=C(NNC(=S)Nc1ccc(Br)cc1Cl)c1ccco1`, the inhibition was -2.77%. Next, `Fc1ccccc1C(c1nnnn1Cc1ccc2c(c1)OCO2)N1CCN(Cc2ccccc2)CC1` (stereo not given): 8.62%; `CCN1CCN(CCNC(=O)c2ccc(/C=C3/Sc4ccccc4N(Cc4cccc(C)c4)C3=O)cc2)CC1`: 61.5% (active); `CCC(C)(C)NC(=O)c1cc([N+](=O)[O-])ccc1N1CCCCC1`: -10.4%. `CCOc1cc(C(=O)N2CCc3cc(OC)c(OC)cc3C2)ccc1OC(F)F`: the inhibition is -21.9%. In the case of `O=C(NCc1ccccc1)C1c2ccccc2OCC(=O)N1CCCN1CCOCC1` (stereo not given) it was -17.4%. Next, `COc1cccc(NC(=O)CN(C)C(=O)c2cc(Cl)nc3ccccc23)c1`: 18.8%. In the case of `C/C(=N\Nc1nc(Nc2ccccc2)nc(N2CCOCC2)n1)c1cccs1` it was 9.62%; in that of `CCOc1ccc(C(=O)NC(=S)Nc2ccc(N3CCOCC3)c(Cl)c2)cc1[N+](=O)[O-]`, 51.3% (active); in that of `CCOc1ccc(NC(=O)[C@H](C)NC(=O)C2CC(=O)N(c3ccc(OC)cc3)C2)cc1` (stereo not given in full), -34.6%. Regarding `Nc1ncnc2c1ncn2C1OC(CO)CC1O` (stereo not given), the inhibition was -14.9%. On to `C=CCn1c(SCC(=O)CC(=O)OCC)nc2cc(C(=O)N3CCC(C(N)=O)CC3)ccc2c1=O`, for which the inhibition was -12.6%. Regarding `O=C(CN(c1ccc2c(c1)OCCO2)S(=O)(=O)c1ccccc1)Nc1ccc2c(c1)OCO2`, the inhibition is 54% (active). Take `Cc1cc(OCCOc2cccc3cccnc23)c(C)cc1Cl`: the inhibition was -4.44%. In the case of `COc1ccc(NC(=O)COC(=O)Cn2c(C)nc3ccccc32)cc1OC` it was 13.9%; in that of `CC(=O)n1cc([C@H]2C=C(C(=O)N3CCOCC3)O[C@@H](OCc3ccc(CO)cc3)C2)c2ccccc21`, 51.8% (active); in that of `CN(C(=O)COC(=O)CCCc1c[nH]c2ccccc12)c1c(N)n(Cc2ccccc2)c(=O)[nH]c1=O`, 2.09%. Consider `O=C(NCCN1C(=O)S/C(=C\c2cccnc2)C1=O)c1cccc(OC(F)F)c1`, for which the inhibition is 7.53%. Next, `O=S(=O)(NCCc1ccccn1)c1cc(Cl)cc(Cl)c1O`: -19.9%; `C=CCC[C@@H](Cc1ccc(F)cc1)C(=O)O[C@H](CNC(=O)[C@H](CC=C)CC(=O)N(CCO)Cc1ccccc1)c1ccccc1`: 75.5% (active). Next, `O=C1Nc2ccccc2-n2nnnc2C1N1CCN(c2cccc(C(F)(F)F)n2)CC1` (stereo not given): 7.81%.

Turning to `CCOC(=O)C1=CN(Cc2ccc(Br)cc2)S(=O)(=O)NC1C` (stereo not given), the inhibition is 49.1% (active).

For `CCN(CC(=O)Nc1ccc(NC(C)=O)cc1)C(=O)CSC(=S)N1CCCC1`, the inhibition was 14.2%. Next, `NC(Cc1ccccc1)c1csc(Nc2cc(Oc3ccccc3)ncn2)n1` (stereo not given): 49.7% (active). Turning to `CC(C)(C)c1ccc(NC(=O)COC(=O)CCc2nc3ccccc3c(=O)[nH]2)cc1`, the inhibition was 6.51%. Take `Nc1nc2c(ncn2[C@@H]2O[C@H](C(=O)N[C@H](Cc3ccccc3)C(=O)NCC3CCCCC3)[C@@H](O)[C@H]2O)c(=O)[nH]1`: the inhibition is -12.4%. Next, `O=C(Cn1cncn1)N/N=C/c1c2ccccc2cc2ccccc12`: -12.2%; `Cc1ccc(S(=O)(=O)N[C@H](CO)C(C)C)cc1`: -9.25%; `CC(=O)Nc1ccc(-c2csc(NC(=O)Nc3ccccc3)n2)cc1`: 63.2% (active).

For `NC(c1ccccc1)c1csc(NC(=O)Nc2cccc(C(F)(F)F)c2)n1` (stereo not given), the inhibition was 35.6%. As to `Cc1ccc(NC(=O)Nc2cc(-c3ccccc3)nn2C)cc1Cl`, the inhibition was 8.7%. In the case of `CCCC(CNC(=O)COC(=O)C1=NNC(=O)CC1)c1ccc(Cl)cc1Cl` (stereo not given) it was -3.84%; in that of `COCCCNC(=O)C1CC(=O)N(c2ccc(C)cc2)C1` (stereo not given), -3.91%; in that of `COc1ccc2cc(C(=O)NCC3CCCO3)[nH]c2c1` (stereo not given), -16.3%. For the compound `O=C(NCCCO)c1cc2c([nH]c3ccccc32)c(-c2ccc(F)cc2)n1`, the inhibition is 23.9%.

Take `O=C(NCC1CCCO1)c1cc2c([nH]c3ccccc32)c(-c2ccc(F)cc2)n1` (stereo not given): the inhibition was 74.8% (active). Next, `CC(=O)Nc1cccc(-c2cc(NC=O)c3ncc(-c4ccc(F)c(Cl)c4)n3c2)c1`: 39%. In the case of `Cc1c(C)n2c(SCC(=O)N3CCCC3)nnc2[nH]c1=O` it was -9.03%; in that of `CN1CCCCC(NC(=O)C(C)(C)C)C1=O` (stereo not given), -14%; in that of `COC(=O)/C=C\C(=O)Nc1cccc([N+](=O)[O-])c1`, -1.13%. Next, `Cc1ccc(/C=C/C(=O)Nc2ccc([N+](=O)[O-])c(NC(=O)/C=C/c3ccc(C)o3)c2)o1`: 48.8% (active); `Cc1ccc(/C=C/C(=O)Nc2cc(S(=O)(=O)N3CCCCCC3)ccc2OCC(F)(F)F)o1`: -13.9%.

`CC(C(=O)N=Nc1c(O)n(C)c2ccc(Br)cc12)n1cnc2ccccc2c1=O` (stereo not given): the inhibition was -6.29%. Next, `COCc1[nH]nc2c1C(c1ccccc1)N(c1ccccc1)C2=O` (stereo not given): -20.8%; `O=[N+]([O-])c1ccc(N2CCNCC2)cc1NCc1cccnc1`: 13.4%. Next, `COc1ccc(Cc2nnc(NC(=O)c3cc(OC)c(OC)c(OC)c3)s2)cc1OC`: -43.4%; `COC(=O)c1sccc1NC(=O)CCC1CCCC1`: 15.8%.

In the case of `COC(=O)c1sccc1NC(=O)c1cc(OC)c(OC)c(OC)c1`, the inhibition is 52.3% (active). In the case of `CCOC(=O)[C@]12CCC=C1N(Cc1ccco1)C(=O)[C@H](CC(=O)NCc1cccc(C(F)(F)F)c1)C2` it was -12.7%; in that of `COC(=O)C(C)N(C#N)c1nc(C)nc(C)n1` (stereo not given), -2.26%. Next, `Nc1nnc(SCC(=O)Nc2ccc3nc(SCC(=O)Nc4ccccc4)sc3c2)s1`: 48.9% (active).

As for `COc1cc2ccccc2cc1C(=O)Nc1ccc(NC(=O)c2cccs2)cc1`, the inhibition is 58.9% (active). Regarding `C[C@H]1CN([C@@H](C)CO)C(=O)CCCn2nncc2CO[C@@H]1CN(C)C(=O)Nc1ccc(N2CCN(C)CC2)cc1`, the inhibition is 5.42%. In the case of `CCCc1c(-c2ccccc2F)ncn1Cc1ccccc1OC` it was -7.18%; in that of `CC(=NNC(=O)c1ccc2nc[nH]c2c1)c1ccc(Br)cc1`, 51.9% (active). Regarding `CC(C)CNc1cccc2c1S(=O)(=O)N[C@H](CC(C)C)CO2`, the inhibition is -8.78%.

Regarding `O=S1(=O)CCO[C@H]2Cc3ccccc3[C@H]2N1Cc1ccccc1`, the inhibition was 9.98%.

On to `Cc1ccccc1S(=O)(=O)N1[C@@H](c2cccc(Cl)c2)C(C(=O)OC(C)(C)C)=CC[C@H]1c1ccc(Cl)cc1`, for which the inhibition is -16.6%. Next, `O=C(N[C@H]1CC[C@H](CC(=O)N2CCCCC2)O[C@@H]1CO)c1cccc(F)c1`: 4.76%; `CSc1ncc(C(=O)Nc2ccc(C)cc2C)c(C)n1`: -0.22%; `CCN(CC)c1ccc2oc(=O)c(C)nc2c1`: 49.8% (active).

In the case of `O=S1(=O)c2c(cccc2N2CCCCC2)O[C@H](COCc2ccccc2)CN1C1CC1`, the inhibition was 51.8% (active). In the case of `Nc1nonc1-n1nnc(C(=O)N/N=C/C2CCCCC2)c1-c1ccccc1` it was -20.6%.

For the compound `CCCc1cc(C(=O)Nc2ccc(Cl)cn2)cs1`, the inhibition is -47.4%.

For `COc1cc(OC)cc(-c2sc3ccc(OC)cc3c2-c2ccc3cc[nH]c3c2)c1`, the inhibition was -5.68%. In the case of `COc1ccc(CC(=O)Nc2c(C(N)=O)oc3ccccc23)cc1` it was 62.3% (active); in that of `C=CCN=C1NC(c2ccccc2)C(C(=O)OC)=C(C)N1Cc1ccc(C(F)(F)F)cc1` (stereo not given), 31.4%.

Turning to `O=C(COC(=O)c1ccc(S(=O)(=O)N2CCc3ccccc3C2)cc1)NC(=O)NCc1ccco1`, the inhibition is 0.28%. In the case of `CCNC(=O)c1cc2c(c(-c3cccc(-c4cncnc4)c3)n1)[C@H](CCO)N(C(C)=O)C2` it was -0.11%. As for `Cc1ccc(N/C(N)=N/c2nc(C(F)(F)F)cc(C(F)(F)F)n2)cc1`, the inhibition was 1.49%.

As for `COc1ccc(/C=C/C(=O)c2c(O)cc(OC)cc2OC)cc1`, the inhibition was 1.09%.

Source of the values: PubChem BioAssay AID624466 (The Scripps Research Institute Molecular Screening Center, 2012).
